{
  "source": "ChEMBL document CHEMBL3259728",
  "about": "“Design, synthesis and biological evaluation of some novel substituted quinazolines as antitumor agents” (2014)",
  "type_in_all_cases": "functional",
  "key": {"U-251": {"system": "U-251", "assay": "Growth inhibition of human U251 cells assessed as cell growth at 10^-4 M after 48 hrs by SRB assay", "conditions": "U-251, 48 h, read-out: Activity"}, "HCT-116": {"system": "HCT-116", "assay": "Growth inhibition of human HCT116 cells assessed as cell growth at 10^-4 M after 48 hrs by SRB assay", "conditions": "HCT-116, 48 h, read-out: Activity"}, "MDA-MB-435": {"system": "MDA-MB-435", "assay": "Growth inhibition of human MDA-MB-435 cells assessed as cell growth at 10^-8 M after 48 hrs by SRB assay", "conditions": "MDA-MB-435, 48 h, read-out: Activity"}, "K562": {"system": "K562", "assay": "Growth inhibition of human K562 cells assessed as cell growth at 10^-8 M after 48 hrs by SRB assay", "conditions": "K562, 48 h, read-out: Activity"}, "SK-MEL-5": {"system": "SK-MEL-5", "assay": "Growth inhibition of human SK-MEL-5 cells assessed as cell growth at 10^-5 M after 48 hrs by SRB assay", "conditions": "SK-MEL-5, 48 h, read-out: Activity"}, "SK-MEL-28": {"system": "SK-MEL-28", "assay": "Growth inhibition of human SK-MEL-28 cells assessed as cell growth at 10^-5 M after 48 hrs by SRB assay", "conditions": "SK-MEL-28, 48 h, read-out: Activity"}, "SNB-75": {"system": "SNB-75", "assay": "Growth inhibition of human SNB75 cells assessed as cell growth at 10^-5 M after 48 hrs by SRB assay", "conditions": "SNB-75, 48 h, read-out: Activity"}, "SNB-19": {"system": "SNB-19", "assay": "Growth inhibition of human SNB19 cells assessed as cell growth at 10^-5 M after 48 hrs by SRB assay", "conditions": "SNB-19, 48 h, read-out: Activity"}, "MDA-MB-468 [1]": {"system": "MDA-MB-468", "assay": "Growth inhibition of human MDA-MB-468 cells assessed as cell growth at 10^-6 M after 48 hrs by SRB assay", "conditions": "MDA-MB-468, 48 h, read-out: Activity"}, "MDA-MB-231": {"system": "MDA-MB-231", "assay": "Growth inhibition of human MDA-MB-231 cells assessed as cell growth at 10^-6 M after 48 hrs by SRB assay", "conditions": "MDA-MB-231, 48 h, read-out: Activity"}, "DU-145": {"system": "DU-145", "assay": "Growth inhibition of human DU145 cells assessed as cell growth at 10^-6 M after 48 hrs by SRB assay", "conditions": "DU-145, 48 h, read-out: Activity"}, "PC-3 [2]": {"system": "PC-3", "assay": "Growth inhibition of human PC3 cells assessed as cell growth at 10^-6 M after 48 hrs by SRB assay", "conditions": "PC-3, 48 h, read-out: Activity"}, "[3]": {"assay": "Growth inhibition of human OVCAR4 cells assessed as cell growth at 10^-6 M after 48 hrs by SRB assay", "conditions": "OVCAR-4, 48 h, read-out: Activity"}, "[4]": {"assay": "Growth inhibition of human OVCAR3 cells assessed as cell growth at 10^-6 M after 48 hrs by SRB assay", "conditions": "OVCAR-3, 48 h, read-out: Activity"}, "NCI-H226": {"system": "NCI-H226", "assay": "Growth inhibition of human NCI-H226 cells assessed as cell growth at 10^-4 M after 48 hrs by SRB assay", "conditions": "NCI-H226, 48 h, read-out: Activity"}, "Malme-3M [5]": {"system": "Malme-3M", "assay": "Growth inhibition of human MALME-3M cells assessed as cell growth at 10^-5 M after 48 hrs by SRB assay", "conditions": "read-out: Activity"}, "PC-3 [6]": {"system": "PC-3", "assay": "Growth inhibition of human PC3 cells assessed as cell growth at 10^-7 M after 48 hrs by SRB assay", "conditions": "PC-3, 48 h, read-out: Activity"}, "786-0": {"system": "786-0", "assay": "Growth inhibition of human 786-0 cells assessed as cell growth at 10^-8 M after 48 hrs by SRB assay", "conditions": "786-0, 48 h, read-out: Activity", "in_short": "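Five-dose NCI panel protocol. Each dose (10^-4 to 10^-8 M, 10-fold steps) was given as 48 h continuous exposure, and protein was measured by SRB staining. Percentage growth at each level is [(Ti−Tz)/(C−Tz)]×100, where Tz is time-zero absorbance and C is untreated control.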"}, "[7]": {"assay": "Growth inhibition of human NCI-ADR-RES cells assessed as cell growth at 10^-8 M after 48 hrs by SRB assay", "conditions": "read-out: Activity"}, "[8]": {"assay": "Cytotoxicity against human OVCAR8 cells after 48 hrs by SRB assay", "conditions": "OVCAR-8, 48 h", "in_short": "(§1)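 NCI 60-cell-line panel of human tumour lines from nine cancer types. Continuous 48 h exposure at five 10-fold dilutions from 10^-4 to 10^-8 M, with 5-FU as positive control. SRB protein stain read spectrophotometrically at time zero, untreated control and each concentration. GI50, TGI and LC50 were derived from the [(Ti−Tz)/(C−Tz)]×100 growth relations, and out-of-range values are given as > or < the tested limits.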"}, "KM12": {"system": "KM12", "assay": "Growth inhibition of human KM12 cells assessed as cell growth at 10^-6 M after 48 hrs by SRB assay", "conditions": "KM12, 48 h, read-out: Activity"}, "[9]": {"assay": "Growth inhibition of human SF295 cells assessed as cell growth at 10^-8 M after 48 hrs by SRB assay", "conditions": "SF-295, 48 h, read-out: Activity"}, "HOP-62 [10]": {"system": "HOP-62", "assay": "Growth inhibition of human HOP62 cells assessed as cell growth at 10^-6 M after 48 hrs by SRB assay", "conditions": "HOP-62, 48 h, read-out: Activity"}, "[11]": {"assay": "Growth inhibition of human NCI-ADR-RES cells assessed as cell growth at 10^-7 M after 48 hrs by SRB assay", "conditions": "read-out: Activity"}, "Malme-3M [12]": {"system": "Malme-3M", "assay": "Growth inhibition of human MALME-3M cells assessed as cell growth at 10^-7 M after 48 hrs by SRB assay", "conditions": "read-out: Activity"}, "SF-268": {"system": "SF-268", "assay": "Growth inhibition of human SF268 cells assessed as cell growth at 10^-7 M after 48 hrs by SRB assay", "conditions": "SF-268, 48 h, read-out: Activity"}, "MDA-MB-468 [13]": {"system": "MDA-MB-468", "assay": "Growth inhibition of human MDA-MB-468 cells assessed as cell growth at 10^-8 M after 48 hrs by SRB assay", "conditions": "MDA-MB-468, 48 h, read-out: Activity"}, "HCC 2998": {"system": "HCC 2998", "assay": "Cytotoxicity against human HCC2998 cells after 48 hrs by SRB assay", "conditions": "HCC 2998, 48 h", "in_short": "as §1"}, "HOP-62 [14]": {"system": "HOP-62", "assay": "Cytotoxicity against human HOP62 cells after 48 hrs by SRB assay", "conditions": "HOP-62, 48 h", "in_short": "as §1"}, "[15]": {"conditions": "read-out: LC50 (the source's name)"}, "[16]": {"conditions": "read-out: pLC50 (the source's name) (converted)"}},
  "data": [
    {"smiles": "Cc1ccc(-c2nc3ccc(Cl)cc3c(=O)n2/N=C/c2ccccc2)cc1", "values": [
      {"measurement": "growth at 100 µM", "setting": "U-251", "result": 7, "unit": "%"},
      {"measurement": "growth at 100 µM", "setting": "HCT-116", "result": 21, "unit": "%"},
      {"measurement": "growth at 0.01 µM", "setting": "MDA-MB-435", "result": 98, "unit": "%"},
      {"measurement": "growth at 0.01 µM", "setting": "K562", "result": 96, "unit": "%"},
      {"measurement": "growth at 10 µM", "setting": "SK-MEL-5", "result": 57, "unit": "%"},
      {"measurement": "growth at 10 µM", "setting": "SK-MEL-28", "result": 60, "unit": "%"},
      {"measurement": "growth at 10 µM", "setting": "SNB-75", "result": 31, "unit": "%"},
      {"measurement": "growth at 10 µM", "setting": "SNB-19", "result": 34, "unit": "%"},
      {"measurement": "growth at 1 µM", "setting": "MDA-MB-468 [1]", "result": 92, "unit": "%"},
      {"measurement": "growth at 1 µM", "setting": "MDA-MB-231", "result": 78, "unit": "%"},
      {"measurement": "growth at 1 µM", "setting": "DU-145", "result": 96, "unit": "%"},
      {"measurement": "growth at 1 µM", "setting": "PC-3 [2]", "result": 86, "unit": "%"},
      {"measurement": "growth at 1 µM", "setting": "[3]", "result": 101, "unit": "%"},
      {"measurement": "growth at 1 µM", "setting": "[4]", "result": 94, "unit": "%"},
      {"measurement": "growth at 100 µM", "setting": "NCI-H226", "result": 18, "unit": "%"},
      {"measurement": "growth at 10 µM", "setting": "Malme-3M [5]", "result": 43, "unit": "%"},
      {"measurement": "growth at 0.1 µM", "setting": "PC-3 [6]", "result": 90, "unit": "%"},
      {"measurement": "growth at 0.01 µM", "setting": "786-0", "result": 90, "unit": "%"},
      {"measurement": "growth at 0.01 µM", "setting": "[7]", "result": 98, "unit": "%"},
      {"measurement": "GI50", "setting": "[8]; read-out: GI50", "result": 4.58, "unit": "µM"},
      {"measurement": "CC50", "setting": "[8]; [15]", "result": "> 100", "unit": "µM"},
      {"measurement": "TGI", "setting": "[8]; read-out: TGI", "result": "> 100", "unit": "µM"},
      {"measurement": "GI50", "setting": "[8]; read-out: pGI50 (converted)", "result": 4.57, "unit": "µM"},
      {"measurement": "CC50", "setting": "[8]; [16]", "result": "> 100", "unit": "µM"},
      {"measurement": "TGI", "setting": "[8]; read-out: pTGI", "result": "> 100", "unit": "µM"},
      {"measurement": "growth at 1 µM", "setting": "KM12", "result": 91, "unit": "%"},
      {"measurement": "growth at 0.01 µM", "setting": "[9]", "result": 91, "unit": "%"},
      {"measurement": "growth at 1 µM", "setting": "HOP-62 [10]", "result": 86, "unit": "%"},
      {"measurement": "growth at 0.1 µM", "setting": "[11]", "result": 95, "unit": "%"},
      {"measurement": "growth at 0.1 µM", "setting": "Malme-3M [12]", "result": 76, "unit": "%"},
      {"measurement": "growth at 0.1 µM", "setting": "SF-268", "result": 88, "unit": "%"},
      {"measurement": "growth at 0.01 µM", "setting": "MDA-MB-468 [13]", "result": 91, "unit": "%"},
      {"measurement": "GI50", "setting": "HCC 2998; read-out: GI50", "result": "> 100", "unit": "µM"},
      {"measurement": "CC50", "setting": "HCC 2998; [15]", "result": "> 100", "unit": "µM"},
      {"measurement": "TGI", "setting": "HCC 2998; read-out: TGI", "result": "> 100", "unit": "µM"},
      {"measurement": "GI50", "setting": "HCC 2998; read-out: pGI50 (converted)", "result": "> 100", "unit": "µM"},
      {"measurement": "CC50", "setting": "HCC 2998; [16]", "result": "> 100", "unit": "µM"},
      {"measurement": "TGI", "setting": "HCC 2998; read-out: pTGI", "result": "> 100", "unit": "µM"},
      {"measurement": "GI50", "setting": "HOP-62 [14]; read-out: GI50", "result": 1.98, "unit": "µM"},
      {"measurement": "CC50", "setting": "HOP-62 [14]; [15]", "result": 31.8, "unit": "µM"},
      {"measurement": "TGI", "setting": "HOP-62 [14]; read-out: TGI", "result": 5.09, "unit": "µM"},
      {"measurement": "GI50", "setting": "HOP-62 [14]; read-out: pGI50 (converted)", "result": 2, "unit": "µM"},
      {"measurement": "CC50", "setting": "HOP-62 [14]; [16]", "result": 31.6, "unit": "µM"},
      {"measurement": "TGI", "setting": "HOP-62 [14]; read-out: pTGI (converted)", "result": 5.13, "unit": "µM"}
    ]}
  ]
}
